From paper PMC4240344 (Bioconjugate Chemistry, 2014)

Columns and labels:
[1] = tested on: integrin αvβ3/αvβ5 in xenografted U87MG glioma and human colon cancer tissues; experiment: Tumor tissue staining: blocking and RGD-specificity experiments; details: 100 μM; for Staining of tumor tissues (RGD specificity): xenografted U87MG glioma and human colon cancer tissues, same conditions
Procedure, shortened: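 Sections were frozen, acetone-fixed U87MG xenograft slices (5 μm) or deparaffinized, rehydrated human colon cancer slides. They were blocked with 10% goat serum (30 min, 37 °C), then incubated with 100 μM test compound for 1 h at RT, with or without 10 mM c(RGDfK)2 as blocker. After three PBS washes and DAPI mounting, ≥15 random fields per section were scored. Fluorescent area was given as % of total, mean ± standard deviation.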

[2] = tested on: integrin αvβ3/αvβ5 in xenografted U87MG glioma tissues; design: species or system human; details: xenografted U87MG glioma slices, 1 h incubation, tested at 0.1-100 μM
Procedure, shortened: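 U87MG xenografts were snap-frozen in OCT and cut into 5 μm slices. Slices were fixed in ice-cold acetone for 10 min and air-dried for 20 min, then incubated for 1 h with test compound at 0.1, 1.0, 10, 20, 50 or 100 μM. After three PBS washes and DAPI mounting, images were taken at 200× with equal exposure. Fluorescent area was given as % of total area against concentration.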

[3] = tested on: integrin αvβ3/αvβ5 in human carcinoma tissues; experiment: Tumor tissue staining, concentration dependence, human carcinoma tissues
Procedure, shortened: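 Human colon, squamous cell lung and gastric carcinoma slices (5 μm) were deparaffinized in xylene and rehydrated through graded alcohols. They were stained for 1 h with test compound at […], PBS-washed three times and mounted with DAPI medium. Images at 200× with equal exposure and equal brightness/contrast adjustment. Positive staining area was expressed as % of total area and plotted against concentration.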

[4] = tested on: integrin αvβ3/αvβ5 in xenografted U87MG glioma tissues; design: species or system human; details: peptide 100 μM, antibody 2.5 μg/mL, 5-120 min
Procedure, shortened: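 Frozen 5 μm slices of U87MG xenograft were fixed in ice-cold acetone for 10 min and air-dried at RT. They were incubated with 100 μM test compound at RT for 5, 15, 30, 60, 90 or 120 min, PBS-washed three times and mounted with DAPI medium. The antibody arm used 10% goat serum (30 min, 37 °C), then rabbit anti-integrin β3 (2.5 μg/mL) for the same times, then Cy3 goat anti-rabbit (1:100, 1 h). Images at 200× with equal exposure; positive area as % of total plotted against time.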

[5] = tested on: integrin αvβ3/αvβ5 in human carcinoma tissues; experiment: Tumor tissue staining kinetics, time dependence, human carcinoma tissues; details: 50 μM, 5-90 min

Substance	Staining of tumor tissues (RGD specificity) [1]	Concentration range in which tissues were well stained [2] [µM]	Minimal concentration for positive staining of colon carcinoma ([3]; human colon carcinoma slices, 1 h incubation, tested at 1-50 μM) [µM]	Staining of gastric carcinoma tissue ([3]; human gastric carcinoma tissue, 1-50 μM)	Concentration needed to achieve adequate fluorescence staining ([3]; human squamous cell lung cancer tissues, 1 h incubation) [µM]	Incubation time to achieve maximal fluorescent intensity [4] [min]	Incubation time for positive staining of colon cancer tissues [5] [min]	Staining of xenografted U87MG glioma tissues in the absence of blocker ([1]; 1 h, room temperature)
FITC-E[c(RGDfK)]2 (bicyclic or more) [FITC-RGD2]	positively stained							
FITC-Glu[cyclo[Arg-Gly-Asp-D-Phe-Lys(SAA-PEG2-(1,2,3-triazole)-1-yl-4-methylamide)]]2 (bicyclic or more) [FITC-Galacto-RGD2]	positively stained	10 to 100	~5	little staining	> 25	≤ 30	≤ 15	successfully stained
FITC-PEG4-E[PEG4-c(RGDfK)]2 (bicyclic or more) [FITC-3P-RGD2]	positively stained							
